The text below walks through data of ChEMBL document CHEMBL1137015, “Improved, selective, human intestinal carboxylesterase inhibitors designed to modulate 7-ethyl-10-[4-(1-piperidino)-1-piperidino]carbonyloxycamptothecin (Irinotecan; CPT-11) toxicity” (J Med Chem, 2009).

Assay [1] concerns the target Acetylcholinesterase (Homo sapiens) (UniProt P22303). The assay is described as follows: Inhibition of human AchE using acetylthiocholine as substrate by spectrophotometric multiwell plate assay.
For assay [2], the target named is T1, Liver carboxylesterase 1 (Homo sapiens, UniProt P23141).
T1 sequence (P23141 whole entry): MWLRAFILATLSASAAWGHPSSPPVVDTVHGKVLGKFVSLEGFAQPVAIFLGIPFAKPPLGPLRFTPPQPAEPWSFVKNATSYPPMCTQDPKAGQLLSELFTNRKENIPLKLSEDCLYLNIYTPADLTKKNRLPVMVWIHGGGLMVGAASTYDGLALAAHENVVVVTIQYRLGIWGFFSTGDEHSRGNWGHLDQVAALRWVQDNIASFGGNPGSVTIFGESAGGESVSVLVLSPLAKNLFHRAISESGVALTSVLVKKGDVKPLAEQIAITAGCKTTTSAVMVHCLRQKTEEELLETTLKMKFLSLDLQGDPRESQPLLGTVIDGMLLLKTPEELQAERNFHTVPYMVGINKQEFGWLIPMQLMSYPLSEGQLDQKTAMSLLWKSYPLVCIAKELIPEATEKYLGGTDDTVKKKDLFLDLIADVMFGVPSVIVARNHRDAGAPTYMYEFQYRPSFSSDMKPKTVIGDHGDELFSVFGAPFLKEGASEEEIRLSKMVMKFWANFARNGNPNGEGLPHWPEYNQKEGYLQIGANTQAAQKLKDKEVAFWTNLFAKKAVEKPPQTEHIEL
The assay is described as follows: Inhibition of human liver CE1-mediated O-nitrophenyl acetate hydrolysis by spectrophotometry. A digest of the protocol:
(§1)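 Enzyme activity read spectrophotometrically as release of o-nitrophenol from o-nitrophenyl acetate across increasing inhibitor concentrations. Inhibitors were freshly dissolved in DMSO, typically as 10mM stocks. Fractional inhibition was plotted against inhibitor concentration and fitted to a partial-inhibition equation including Ks, α and β. Inhibition mode was chosen by Akaike's information criteria, and Ki was taken from the best-fit model.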

For assay [3], the target named is Cholinesterase (Homo sapiens) (UniProt P06276). The assay is described as follows: Inhibition of human BchE using butyrylthiocholine as substrate by spectrophotometric multiwell plate assay.
Cholinesterase (Homo sapiens), sequence (P06276 whole entry): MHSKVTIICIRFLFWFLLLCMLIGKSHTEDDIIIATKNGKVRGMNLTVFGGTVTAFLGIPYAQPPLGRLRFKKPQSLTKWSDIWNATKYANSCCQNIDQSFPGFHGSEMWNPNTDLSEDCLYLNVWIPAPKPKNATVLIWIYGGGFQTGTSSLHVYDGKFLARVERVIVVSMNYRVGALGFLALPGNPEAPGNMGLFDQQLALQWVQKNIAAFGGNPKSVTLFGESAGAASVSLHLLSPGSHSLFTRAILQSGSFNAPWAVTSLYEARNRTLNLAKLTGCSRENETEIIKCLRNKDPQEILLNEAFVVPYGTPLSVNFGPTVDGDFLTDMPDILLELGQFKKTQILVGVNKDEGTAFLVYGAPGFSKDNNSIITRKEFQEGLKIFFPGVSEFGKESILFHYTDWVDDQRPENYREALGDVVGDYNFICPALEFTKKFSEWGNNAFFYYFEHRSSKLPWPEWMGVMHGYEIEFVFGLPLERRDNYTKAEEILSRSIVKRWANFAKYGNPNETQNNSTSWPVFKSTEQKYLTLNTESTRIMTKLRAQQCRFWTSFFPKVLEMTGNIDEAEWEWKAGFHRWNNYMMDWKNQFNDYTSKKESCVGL
The nature of assay [4]: Inhibition of human intestinal CE-mediated O-nitrophenyl acetate hydrolysis by spectrophotometry. In outline:
as §1

Assay [5] in a line: Inhibition of human intestinal CE-mediated irinotecan hydrolysis. In outline:
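Human intestinal CE (25 U per reaction; 1 U converts 1 nmole o-nitrophenyl acetate/min) with 20µM CPT-11 in 50mM Hepes pH7.4, inhibitor 1nM to 100µM. Incubated 37°C for 5 min, stopped with cold acidified methanol, centrifuged. SN-38 measured by reverse phase HPLC. Fractional inhibition fitted to partial inhibition equation, model chosen by Akaike's criteria, Ki from best fit.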

The source made the active and inactive calls.

Acetylcholinesterase (Homo sapiens), sequence (P22303 whole entry): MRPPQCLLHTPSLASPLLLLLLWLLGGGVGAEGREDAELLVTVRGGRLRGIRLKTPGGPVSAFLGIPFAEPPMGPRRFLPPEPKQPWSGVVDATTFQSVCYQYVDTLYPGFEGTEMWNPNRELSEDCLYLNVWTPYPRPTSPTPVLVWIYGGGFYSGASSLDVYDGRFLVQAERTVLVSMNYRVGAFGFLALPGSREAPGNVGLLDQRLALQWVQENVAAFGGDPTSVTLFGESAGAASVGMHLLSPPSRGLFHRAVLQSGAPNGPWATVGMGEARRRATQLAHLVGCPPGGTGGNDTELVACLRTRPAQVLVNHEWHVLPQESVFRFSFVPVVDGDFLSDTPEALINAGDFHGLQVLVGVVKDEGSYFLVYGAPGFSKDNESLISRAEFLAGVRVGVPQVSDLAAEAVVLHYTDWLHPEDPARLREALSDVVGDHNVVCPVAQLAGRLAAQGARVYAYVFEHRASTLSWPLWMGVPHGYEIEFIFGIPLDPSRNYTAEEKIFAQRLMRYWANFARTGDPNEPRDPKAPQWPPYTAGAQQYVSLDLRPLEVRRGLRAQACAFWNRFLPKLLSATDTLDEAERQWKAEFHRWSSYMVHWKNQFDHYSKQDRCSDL

With `O=S(=O)(Nc1ccc(NS(=O)(=O)c2ccccc2)c(Cl)c1)c1ccccc1`, the outcome in assay [1] and in assay [3] was inactive. Besides, the Ki in assay [2] is > 100000 nM; in assay [4], 696 nM.
On to `O=S(=O)(Nc1ccc(NS(=O)(=O)c2cc(F)cc(F)c2)cc1)c1cc(F)cc(F)c1`, for which the outcome in assay [1] and in assay [3] was inactive. Also, the Ki in assay [2] is > 100000 nM; in assay [4], 246 nM.
On to `O=S(=O)(Nc1ccc(NS(=O)(=O)c2ccc(Cl)cc2)cc1)c1ccc(Cl)cc1`, for which the result in assay [1] and in assay [3] was inactive. For the same molecule, the Ki in assay [5] worked out at 141 nM.
As for `O=S(=O)(Nc1ccc(NS(=O)(=O)c2cc(Cl)cc(Cl)c2)cc1)c1cc(Cl)cc(Cl)c1`, the result in assay [1] and in assay [3] was inactive. Moreover, the Ki is > 100000 nM in assay [2] and 385 nM in assay [4].
Turning to `CCOc1ccc(NS(=O)(=O)c2ccc(Cl)cc2)cc1`, the outcome in assay [1] and in assay [3] was inactive. Also, the Ki in assay [5] came to 3220 nM; in assay [4] it was 1310 nM.
With `O=S(=O)(Nc1ccc(NS(=O)(=O)c2ccccc2F)cc1)c1ccccc1F`, the outcome in assay [1] and in assay [3] was inactive. Further, the Ki in assay [2] was > 100000 nM; in assay [4] it was 1450 nM.
On to `Cc1ccc(S(=O)(=O)Nc2ccc(NS(=O)(=O)c3ccc(F)cc3)cc2)cc1`, for which the outcome in assay [1] and in assay [3] was inactive. The Ki in assay [2] was > 100000 nM; in assay [4] it was 281 nM.
For the molecule `O=S(=O)(Nc1c(Cl)c(Cl)c(NS(=O)(=O)c2ccccc2)c(Cl)c1Cl)c1ccccc1`, the result in assay [1] and in assay [3] was inactive. For the same molecule, the Ki is > 100000 nM in assay [5] and 451 nM in assay [4].
`Cc1c(C)c(NS(=O)(=O)c2cccc(Br)c2)c(C)c(C)c1NS(=O)(=O)c1cccc(Br)c1`: the outcome in assay [1] and in assay [3] was inactive. Further, the Ki is > 100000 nM in assay [2] and 1570 nM in assay [4].
Turning to `Cc1c(C)c(NS(=O)(=O)c2ccc(Cl)cc2)c(C)c(C)c1NS(=O)(=O)c1ccc(Cl)cc1`, the outcome in assay [1] and in assay [3] was inactive. The Ki in assay [2] was > 100000 nM; in assay [4], 2010 nM.
`O=S(=O)(Nc1ccc(NS(=O)(=O)c2cc(Cl)ccc2Cl)cc1)c1cc(Cl)ccc1Cl`: the outcome in assay [1] and in assay [3] was inactive. For the same molecule, the figures for the inhibitory constant (Ki) in assay [2] and in assay [4] were > 100000 nM and 119 nM, respectively.
As to `O=S(=O)(Nc1c(F)c(F)c(NS(=O)(=O)c2ccc(Cl)cc2)c(F)c1F)c1ccc(Cl)cc1`, the result in assay [1] and in assay [3] was inactive. Moreover, the Ki is 110 nM in assay [5] and 41.5 nM in assay [4].
Regarding `Cc1ccc(C)c(S(=O)(=O)Nc2ccc(NS(=O)(=O)c3ccc(F)cc3)cc2)c1`, the outcome in assay [1] and in assay [3] was inactive. For the same molecule, the Ki was > 100000 nM in assay [2] and 240 nM in assay [4].
As to `Cc1ccc(S(=O)(=O)Nc2ccc(NS(=O)(=O)c3ccc(Cl)cc3)cc2)cc1`, the result in assay [1] and in assay [3] was inactive. Also, the values for the Ki in assay [2] and in assay [4] were > 100000 nM and 161 nM, respectively.
As to `O=S(=O)(Nc1ccc(NS(=O)(=O)c2cc(Cl)c(Cl)cc2Cl)cc1)c1cc(Cl)c(Cl)cc1Cl`, the result in assay [1] and in assay [3] was inactive. Also, the Ki in assay [2] and in assay [4] was > 100000 nM throughout.
Consider `O=S(=O)(Nc1ccc(NS(=O)(=O)c2ccc(F)c(F)c2)cc1)c1ccc(F)c(F)c1`, for which the outcome in assay [1] and in assay [3] was inactive. In addition, the Ki was > 100000 nM in assay [2] and 160 nM in assay [4].
As for `O=S(=O)(Nc1ccc(NS(=O)(=O)c2ccc(Cl)c(Cl)c2)cc1)c1ccc(Cl)c(Cl)c1`, the outcome in assay [1] and in assay [3] was inactive. The Ki was > 100000 nM in assay [2] and 91.5 nM in assay [4].
`O=S(=O)(Nc1ccc(NS(=O)(=O)c2ccc3ccccc3c2)cc1)c1ccc2ccccc2c1`: the result in assay [1] and in assay [3] was inactive. Besides, the Ki in assay [2] was > 100000 nM; in assay [4], 1580 nM.
For the molecule `Cc1ccc(S(=O)(=O)Nc2ccc(NS(=O)(=O)c3cc(F)ccc3F)cc2)cc1`, the result in assay [1] and in assay [3] was inactive. Moreover, the figures for the Ki in assay [2] and in assay [4] were > 100000 nM and 467 nM, respectively.
Consider `O=S(=O)(Nc1cc(Cl)c(NS(=O)(=O)c2ccc(Cl)cc2)cc1Cl)c1ccc(Cl)cc1`, for which the outcome in assay [1] and in assay [3] was inactive. Besides, the Ki in assay [2] is > 100000 nM; in assay [4] it was 455 nM.
For the molecule `O=C(O)c1ccc(S(=O)(=O)Nc2ccc(NS(=O)(=O)c3ccc(F)cc3)cc2)cc1`, the result in assay [1] and in assay [3] was inactive. In addition, the Ki in assay [2] and in assay [4] was > 100000 nM throughout.
Turning to `O=S(=O)(Nc1ccc(NS(=O)(=O)c2ccc(Cl)cc2)cc1)c1ccc(F)cc1`, the result in assay [1] and in assay [3] was inactive. The Ki in assay [2] was > 100000 nM; in assay [4], 200 nM.
For `O=S(=O)(Nc1c(F)c(F)c(NS(=O)(=O)c2ccc(F)cc2)c(F)c1F)c1ccc(F)cc1`, the result in assay [1] and in assay [3] was inactive. In addition, the Ki in assay [2] was > 100000 nM; in assay [4], 314 nM.
As to `CNC(=O)c1ccc(S(=O)(=O)Nc2ccc(NS(=O)(=O)c3ccc(F)cc3)cc2)cc1`, the outcome in assay [1] and in assay [3] was inactive. Besides, the Ki in assay [2] and in assay [4] was > 100000 nM throughout.
Regarding `Cc1c(C)c(NS(=O)(=O)c2cccc(Cl)c2)c(C)c(C)c1NS(=O)(=O)c1cccc(Cl)c1`, the outcome in assay [1] and in assay [3] was inactive. In addition, the figures for the Ki in assay [2] and in assay [4] were > 100000 nM and 2060 nM, respectively.
As for `O=S(=O)(Nc1cc(Br)c(NS(=O)(=O)c2ccc(Cl)cc2)cc1Br)c1ccc(Cl)cc1`, the result in assay [1] and in assay [3] was inactive. The Ki in assay [2] and in assay [4] was > 100000 nM throughout.
As to `Cc1c(C)c(NS(=O)(=O)c2ccc(Cl)c(Cl)c2)c(C)c(C)c1NS(=O)(=O)c1ccc(Cl)c(Cl)c1`, the outcome in assay [1] and in assay [3] was inactive. For the same molecule, the values for the Ki in assay [2] and in assay [4] were > 100000 nM and 344 nM, respectively.
In the case of `Cc1ccc(S(=O)(=O)Nc2ccc(NS(=O)(=O)c3ccc(F)c(F)c3)cc2)cc1`, the outcome in assay [1] and in assay [3] was inactive. For the same molecule, the Ki in assay [2] is > 100000 nM; in assay [4], 194 nM.
On to `O=S(=O)(Nc1ccc(NS(=O)(=O)c2cccc(Cl)c2Cl)cc1)c1cccc(Cl)c1Cl`, for which the outcome in assay [1] and in assay [3] was inactive. Moreover, the Ki is > 100000 nM in assay [2] and 268 nM in assay [4].
In the case of `Cc1ccc(S(=O)(=O)Nc2ccc(NS(=O)(=O)c3ccc(F)cc3F)cc2)cc1`, the result in assay [1] and in assay [3] was inactive. Also, the Ki in assay [2] was > 100000 nM; in assay [4] it was 385 nM.
`COc1ccc(S(=O)(=O)Nc2ccc(NS(=O)(=O)c3ccc(F)cc3)cc2)cc1`: the result in assay [1] and in assay [3] was inactive. Further, the Ki in assay [2] was > 100000 nM; in assay [4] it was 568 nM.
For `O=S(=O)(Nc1ccc(NS(=O)(=O)c2ccc(F)c(F)c2)cc1)c1ccccc1`, the outcome in assay [1] and in assay [3] was inactive. For the same molecule, the Ki was > 100000 nM in assay [2] and 488 nM in assay [4].
`Cc1ccc(C(=O)O)cc1S(=O)(=O)Nc1ccc(NS(=O)(=O)c2ccc(F)cc2)cc1`: the outcome in assay [1] and in assay [3] was inactive. The values for the Ki in assay [2] and in assay [4] were > 100000 nM and 693 nM, respectively.
`O=S(=O)(Nc1cc(Br)c(NS(=O)(=O)c2ccccc2)cc1Br)c1ccccc1`: the outcome in assay [1] and in assay [3] was inactive. Moreover, the Ki in assay [2] and in assay [4] was > 100000 nM each time.

As a reminder, the Ki is the equilibrium dissociation constant of an inhibitor or competing ligand from its target.
